From ChEMBL document CHEMBL3352696, “Selective immunoproteasome inhibitors with non-peptide scaffolds identified from structure-based virtual screening” (Bioorg Med Chem Lett, 2014)
Residues, ends and D or L forms follow the SMILES beside them. *: point of attachment. Fmoc = O=C(OCC1c2ccccc2-c2ccccc21)*

Experiments:
[1] = system: Proteasome; test: Inhibition of chymotrypsin-like activity of constitutive proteasome (unknown origin) using Suc-LLVY-AMC as substrate at 5 uM after 90 mins by fluorescence assay; type: subcellular; conditions: Homo sapiens
How it was run: (§1)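 Purified human 20S immunoproteasome or constitutive proteasome, 2-fold diluted in 20 mM Tris/Cl pH 8.0, 0.5 mM EDTA, 0.035% SDS, at 50 ng/well. The enzyme was preincubated with compound (5 µM, from DMSO) for 90 min at room temperature. Then 100 µM Suc-LLVY-AMC was added and AMC fluorescence (Ex 360/Em 460) was read for 90 min. […] Run in triplicate.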

[2] = species: Homo sapiens; test: Inhibition of chymotrypsin-like activity of human 20S immunoproteasome using Suc-LLVY-AMC as substrate at 5 uM after 90 mins by fluorescence assay; how it was run: as §1
[3] = Inhibition of chymotrypsin-like activity of human 20S immunoproteasome using Suc-LLVY-AMC as substrate after 90 mins by fluorescence assay
[4] = species: Homo sapiens; test: Inhibition of chymotrypsin-like activity of human 20S immunoproteasome using Suc-LLVY-AMC as substrate at 1 uM after 90 mins by fluorescence assay

Compound | inhibition [1] [%] | inhibition [2] [%] | IC50 [3] [µM] | inhibition [4] [%]
Cc1cccc(Nc2ccccc2C(=O)N[C@H](CC[S@+](C)[O-])C(=O)N[C@H](C)c2ccc(F)cc2)c1C | 33 | 31 |  | 
NC(=O)CC[C@H](NC(=O)[C@H](Cc1cnc[nH]1)NC(=O)OCC1c2ccccc2-c2ccccc21)C(=O)N1CCC[C@H]1C(=O)O (Fmoc-His-Gln-Pro-OH) | 24 | 35 |  | 
O=C1CN(/N=C/c2ccc(-c3ccc(Cl)cc3)o2)C(=O)N1CCCCN1CCN(C[C@@H](O)c2ccccc2)CC1 | 16 | 25 |  | 
O=C(C[C@@H]1CCN(CC2CC2)C[C@@H]1[C@H]1CC(c2ccccc2Cl)=NO1)NCCc1ccccn1 | 14 | 13 |  | 
CC[C@@H](NC(=O)[C@@H](CC(C)C)NC(=O)OCc1ccccc1)C(=O)C(=O)NCCCN1CCOCC1 | 6 | 14 |  | 
Cc1ccc(CSC[C@@H](NC(=O)c2cc(-c3ccccc3)nc3ccccc23)C(=O)NCCCN2CCCC2=O)cc1 | 15 | 62 | 4.9 | 
CC[C@H](C)[C@H](NC(=O)[C@H]([C@@H](C)CC)N(C)C(C)=O)C(=O)N[C@H](C(=O)N[C@@H](CC(C)C)C(=O)[C@@]1(C)CO1)[C@@H](C)O |  |  |  | 100
Cc1ccc(-c2cc(C(=O)NC[C@@H]3CCCO3)c3cc(CNS(=O)(=O)c4cccc(Cl)c4)ccc3n2)o1 | 20 | 85 | 1.7 | 
CCC[C@H]1C[C@H](C(=O)N[C@@H]([C@@H]2O[C@H](SC)[C@@H](O)[C@@H](O)[C@@H]2O)[C@@H](C)O)N(C)C1 | 2 | 36 | 22 | 
CCCCc1ccc2nc(-c3ccc(OC)cc3)cc(C(=O)NC[C@@H](C)C(=O)N3CCC[C@@H]3CO)c2c1 | 2 | 21 |  | 
